# Results gathered from unrelated publications.
# EGFR G719C: Epidermal growth factor receptor (EGFR, Homo sapiens, UniProt P00533, G719C)
# EGFR T790M: Epidermal growth factor receptor (EGFR, Homo sapiens, UniProt P00533, T790M)
# EGFR L858R: Epidermal growth factor receptor (EGFR, Homo sapiens, UniProt P00533, L858R)
# EGFR: Epidermal growth factor receptor (EGFR, Homo sapiens, UniProt P00533)
# EGFR del752-759: Epidermal growth factor receptor (EGFR, Homo sapiens, UniProt P00533, del752-759)
SMILES,target,test,conditions,remaining binding [%]
O=C(NCCCN1CCOCC1)c1ccc(Nc2nccc(-c3cc4ccccc4s3)n2)cc1,"Epidermal growth factor receptor (EGFR, Homo sapiens, UniProt P00533, L858R/T790M)","binding, competition with immobilised ligand",1 µM,75
CNC(=O)[C@@H]1CC[C@@H](n2c(-c3ccc4cnccc4c3)nc3ccc(C(=O)NCc4cccc(C(N)=O)c4)cc32)C1,EGFR G719C,"binding, competition with immobilised ligand",1 µM,100
O=C(c1ccc(Nc2ncc(Cl)c(-c3cc4ccccc4s3)n2)cc1)N1CCC(N2CCCC2)CC1,EGFR T790M,"binding, competition with immobilised ligand",1 µM,58
F[C@@H]1CCN(c2nccc(-c3cnn4ncccc34)n2)C1,"Epidermal growth factor receptor (EGFR, Homo sapiens, UniProt P00533, G719S)",binding,1 µM,100
COc1cnc(Nc2cccc(S(N)(=O)=O)c2)nc1N1CCN(c2ccccc2)C(=O)C1,EGFR L858R,"binding, competition with immobilised ligand",1 µM,100
CCN1CCN(Cc2ccc(C(=O)Nc3ccc(C)c(Oc4ccc5c(c4)CC(=O)N5)c3)cc2C(F)(F)F)CC1,EGFR L858R,"binding, competition with immobilised ligand",1 µM,100
O=C(c1ccc(Nc2nccc(-c3cc4ccccc4s3)n2)cc1)N1CCC(N2CCCC2)CC1,EGFR,"binding, competition with immobilised ligand",1 µM,97
COc1cnc(Nc2cccc(S(N)(=O)=O)c2)nc1N1CCN(c2ccccc2)CC1,EGFR,"binding, competition with immobilised ligand",1 µM,100
Cc1c(C(=O)O)cc(-c2ccc(C3CCNCC3)cc2)c2ccc(-c3ccc(C(F)(F)F)cc3)cc12,"Epidermal growth factor receptor (EGFR, Homo sapiens, UniProt P00533, L861Q)","cell-free assay, competition with immobilised ligand",1 µM,100
c1cncc(-c2cccc(Nc3nccc(NC4CCCCC4)n3)c2)c1,EGFR del752-759,"binding, competition with immobilised ligand",10 µM,69
C[C@@H]1CCN(c2nccc(-c3cnn4ncccc34)n2)C1,EGFR,binding,1 µM,100
CN1CCN(c2ccc(Nc3nccc(-c4cccc([N+](=O)[O-])c4)n3)cc2C(F)(F)F)CC1,EGFR G719C,binding,10 µM,69
Nc1ncc2c(n1)-c1c([nH]c3ccc(C#CC4CC4)cc13)CCCC2,EGFR L858R,"binding, competition with immobilised ligand",1 µM,100
CSc1cccnc1N1CCN(Cc2nc3ccccc3[nH]2)CC1,EGFR T790M,"cell-free assay, competition with immobilised ligand",1 µM,85
O=C(Nc1c[nH]nc1C(=O)NC1CCNCC1)c1cc(F)cc(F)c1,EGFR T790M,"binding, competition with immobilised ligand",1 µM,100
CN(C)c1ncc(F)c(-c2cnn3ncccc23)n1,EGFR G719C,binding,1 µM,86
O=C(NCC1CCOCC1)c1n[nH]cc1NC(=O)c1c(F)cccc1F,EGFR L858R,"binding, competition with immobilised ligand",1 µM,89
CN(c1nccc(-c2cnn3ncccc23)n1)C1CC1,EGFR T790M,binding,1 µM,100
CNCc1ccccc1-c1csc([C@@H](C)Nc2nc(C)nc3cc(OC)c(OC)cc23)c1,EGFR del752-759,"cell-free assay, competition with immobilised ligand",1 µM,63
Cc1cnc(Nc2ccc(C(=O)N3CCC(N4CCCC4)CC3)cc2)nc1-c1cc2ccccc2s1,EGFR del752-759,"binding, competition with immobilised ligand",1 µM,84
CN(C)c1nccc(-c2cnc3ncccn23)n1,EGFR G719C,binding,1 µM,100
CNC(=O)Nc1ccc2c(c1)[C@@]1(CC2)OC(=O)N(CC(=O)N(Cc2ccc(F)cc2)[C@@H](C)C(F)(F)F)C1=O,"Epidermal growth factor receptor (EGFR, Homo sapiens, UniProt P00533, A750P/del747-749)","cell-free assay, competition with immobilised ligand",1 µM,96
COc1ccnn2ncc(-c3ccnc(N(C)C)n3)c12,"Epidermal growth factor receptor (EGFR, Homo sapiens, UniProt P00533, del746-750)",binding,1 µM,97
O=C(O)[C@H]1[C@H](Cn2nnc3ccccc3c2=O)CC[C@@H]1C(=O)c1ccc(OCCC2CCOCC2)cc1,"Epidermal growth factor receptor (EGFR, Homo sapiens, UniProt P00533, del747-750/T751S)","cell-free assay, competition with immobilised ligand",1 µM,65
O=C(NCCCN1CCOCC1)c1ccc(Nc2ncc(Cl)c(-c3ccc(Cl)s3)n2)cc1,EGFR del752-759,"binding, competition with immobilised ligand",1 µM,92
CN(C)CC#Cc1ccc(OCCCc2sc(N3CCc4cccc(C(=O)Nc5nc6ccccc6s5)c4C3)nc2C(=O)O)c(F)c1,"Epidermal growth factor receptor (EGFR, Homo sapiens, UniProt P00533, del747-752/P753S)","cell-free assay, competition with immobilised ligand",1 µM,100
O=C(c1ccc(Nc2ncc(Cl)c(-c3ccc(Cl)s3)n2)cc1)N1CCC(N2CCCC2)CC1,EGFR G719C,"binding, competition with immobilised ligand",1 µM,100
CC(=O)C1=C(C)N(c2cccc(C(F)(F)F)c2)C(=O)N[C@@H]1c1ccc(C#N)nc1,EGFR G719C,"cell-free assay, competition with immobilised ligand",1 µM,100
CN1CCN(c2ccc(Nc3nccc(-c4ccccc4)n3)cc2C(F)(F)F)CC1,EGFR del752-759,binding,10 µM,100
Cc1cnn2ncc(-c3ccnc(N(C)C)n3)c2c1,EGFR del752-759,binding,1 µM,100
N#Cc1ccc(Nc2ccc3[nH]c(=O)[nH]c3c2)c(Cl)c1,EGFR del752-759,"cell-free assay, competition with immobilised ligand",1 µM,100
